In ChEMBL document CHEMBL1121953, “Carbon-7 substituted actinomycin D analogues as improved antitumor agents: synthesis and DNA-binding and biological properties” (J Med Chem, 1982):
In brackets after ≈: the same amount, converted by molar mass. *1 amine or outer side, *2 acyl side, *3 side chain or, on linkers, in order; H or OH if unused. Where a SMILES comes first, the peptide text is derived from it. Bridges are numbered along the chain shown (N, C = ends). Roman numbers before positions name the chains, in order. [ ]: non-standard residue; d: D form. Actinocin(9to1) = Cc1c2oc3c(C)ccc(C(=O)[*:1])c3nc-2c(C(=O)[*:2])c(N)c1=O; NMeV = CN[C@H](C(=O)O)C(C)C; Sar = CNCC(=O)O

How the values were obtained:
[1] = tested on: P388; assay: Minimum effective dose was determined compared to 7-(2,3-Epoxypropoxy)-actinomycin D against P-388 leukemia in mice(4 days); format: functional, Mus musculus
Summary of the method: (§1)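 MED was the dose (mg/kg) giving a 40% increase in life span over control in mice bearing ip P-388 leukemia. Drug was given ip in 10% dimethyl sulfoxide-saline on a q4d 1, 5, 9 (three injections) or qd 1-4 (four injections) schedule.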

[2] = tested on: P388; assay: Number of mice with P-388 lymphocytic leukemia cured.( 1.8 mg/kg),ip; 0/7; format: functional, Mus musculus
[3] = tested on: P388; assay: Antitumor activity against P-388 lymphocytic leukemia in CDF1 hybrid male mice measured as percent increase in lifespan( 1.2 mg/kg),ip; format: functional; details: Mus musculus
Summary of the method: (§2)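 Male CDF1 mice (18-23 g) were inoculated ip with 10⁶ P-388 cells on day 0. Drug was given ip in 10% dimethyl sulfoxide-saline on days 1, 5 and 9. Test solutions were kept at 0-4 °C, protected from light, and checked periodically for stability and homogeneity by TLC and HPLC. Read-out was survival, median survival time, increase in life span and tumor-free cures per 7 animals.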

[4] = tested on: P388; assay: Number of mice with P-388 lymphocytic leukemia cured( 1.2 mg/kg),ip; 0/7; format: functional, Mus musculus; summary of the method: as §2
[5] = tested on: P388; assay: Minimum effective dose was determined compared to 7-(2,3-Epoxypropoxy)-actinomycin D against P-388 leukemia in mice(3 days); format: functional, Mus musculus; set-up: unit: mg/kg; summary of the method: as §1
[6] = tested on: P388; assay: Number of mice with P-388 lymphocytic leukemia cured( 0.6 mg/kg),ip; 1/7; format: functional, Mus musculus; summary of the method: as §2
[7] = tested on: P388; assay: Antitumor activity against P-388 lymphocytic leukemia in CDF1 hybrid male mice measured as median survival time ( 0.15 mg/kg),ip; format: functional, Mus musculus; summary of the method: as §2
[8] = tested on: P388; assay: Maximum tolerated dose was determined compared to 7-(2,3-Epoxypropoxy)-actinomycin D against P-388 leukemia in mice(4 days); format: functional, Mus musculus
Summary of the method: (§3)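 Tumor-free male CDF1 mice (18-23 g) received a broad dose range ip in 10% dimethyl sulfoxide-saline, either on days 1, 5, 9 (three injections) or on 4 successive days (qd 1-4). Deaths were recorded over 21 days. MTD was the dose lethal to 10% (LD10), taken from a plot of log dose vs percent mortality. Average of two experiments.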

[9] = tested on: P388; assay: Antitumor activity against P-388 lymphocytic leukemia in CDF1 hybrid male mice measured as percent increase in lifespan( 1.8 mg/kg),ip; format: functional; details: Mus musculus; summary of the method: as §2
[10] = tested on: P388; assay: Antitumor activity against P-388 lymphocytic leukemia in CDF1 hybrid male mice measured as median survival time ( 1.8 mg/kg),ip; format: functional, Mus musculus; summary of the method: as §2
[11] = tested on: P388; assay: Antitumor activity against P-388 lymphocytic leukemia in CDF1 hybrid male mice measured as median survival time ( 0.3 mg/kg),ip; format: functional, Mus musculus; summary of the method: as §2
[12] = tested on: P388; assay: Antitumor activity against P-388 lymphocytic leukemia in CDF1 hybrid male mice measured as percent increase in lifespan(0.15 mg/kg),ip; format: functional, Mus musculus; summary of the method: as §2
[13] = tested on: P388; assay: Number of mice with P-388 lymphocytic leukemia cured( 0.3 mg/kg),ip; 2/7; format: functional, Mus musculus; summary of the method: as §2
[14] = organism: Homo sapiens; assay: In vitro growth inhibitory activity against human lymphoblastic leukemia cells; format: functional; details: read-out: ID50 (the source's name)
Summary of the method: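 CCRF-CEM human lymphoblastic leukemia cells in log-phase growth; compounds dissolved in Me₂SO, final growth medium 1% Me₂SO.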

[15] = tested on: P388; assay: Antitumor activity against P-388 lymphocytic leukemia in CDF1 hybrid male mice measured as percent increase in lifespan(0.3 mg/kg),ip; format: functional, Mus musculus; summary of the method: as §2
[16] = tested on: P388; assay: Antitumor activity against P-388 lymphocytic leukemia in CDF1 hybrid male mice measured as percent increase in lifespan(0.6 mg/kg),ip; format: functional, Mus musculus; summary of the method: as §2
[17] = tested on: P388; assay: Antitumor activity against P-388 lymphocytic leukemia in CDF1 hybrid male mice measured as median survival time ( 1.2 mg/kg),ip; format: functional, Mus musculus; summary of the method: as §2
[18] = tested on: P388; assay: Maximum tolerated dose was determined compared to 7-(2,3-Epoxypropoxy)-actinomycin D against P-388 leukemia in mice(3 days); format: functional, Mus musculus; summary of the method: as §3
[19] = tested on: P388; assay: Number of mice with P-388 lymphocytic leukemia cured( 0.15 mg/kg),ip.; 0/7; format: functional, Mus musculus; summary of the method: as §2
[20] = tested on: P388; assay: Antitumor activity against P-388 lymphocytic leukemia in CDF1 hybrid male mice measured as median survival time ( 0.6 mg/kg),ip; format: functional, Mus musculus; summary of the method: as §2
[21] = tested on: P388; assay: Antitumor activity against P-388 lymphocytic leukemia in CDF1 hybrid male mice measured as percent increase in lifespan(0.062 mg/kg),ip; format: functional, Mus musculus; summary of the method: as §2
[22] = tested on: P388; assay: Antitumor activity against P-388 lymphocytic leukemia in CDF1 hybrid male mice measured as median survival time ( 0.375 mg/kg),ip; format: functional, Mus musculus; summary of the method: as §2
[23] = tested on: P388; assay: Antitumor activity against P-388 lymphocytic leukemia in CDF1 hybrid male mice measured as percent increase in lifespan( 0.031 mg/kg),ip; format: functional; details: Mus musculus; summary of the method: as §2
[24] = Therapeutic Index measured as the MTD/MED ratio compared to that of compound 4; details: read-out: Therapeutic index
Summary of the method: (§4)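 Therapeutic index is MTD/MED, with ip dosing in 10% dimethyl sulfoxide-saline on a qd 1-4 or q4d 1, 5, 9 schedule. MED is the dose giving a 40% increase in life span over control in P-388-bearing mice. MTD is the LD10 in tumor-free male CDF1 mice (18-23 g) over 21 days, read from a log dose vs. percent mortality plot and averaged over 2-3 experiments.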

[25] = tested on: P388; assay: Number of mice with P-388 lymphocytic leukemia cured( 0.125 mg/kg),ip.; 1/7; format: functional, Mus musculus
[26] = tested on: P388; assay: Number of mice with P-388 lymphocytic leukemia cured( 0.250 mg/kg),ip; 0/7; format: functional, Mus musculus; details: dose 0.25 mg/kg
[27] = tested on: P388; assay: Antitumor activity against P-388 lymphocytic leukemia in CDF1 hybrid male mice measured as median survival time (0.031 mg/kg),ip; format: functional, Mus musculus; summary of the method: as §2
[28] = Therapeutic Index measured as the MTD/MED ratio compared to that of compound 3; details: read-out: Therapeutic index; summary of the method: as §4
[29] = tested on: P388; assay: Antitumor activity against P-388 lymphocytic leukemia in CDF1 hybrid male mice measured as percent increase in lifespan( 0.250 mg/kg),ip; format: functional; details: Mus musculus; summary of the method: as §2
[30] = tested on: P388; assay: Number of mice with P-388 lymphocytic leukemia cured( 0.031 mg/kg),ip; 0/7; format: functional, Mus musculus
[31] = tested on: P388; assay: Antitumor activity against P-388 lymphocytic leukemia in CDF1 hybrid male mice measured as median survival time (0.125 mg/kg),ip; format: functional, Mus musculus; summary of the method: as §2
[32] = tested on: P388; assay: Antitumor activity against P-388 lymphocytic leukemia in CDF1 hybrid male mice measured as median survival time (0.25 mg/kg),ip; format: functional, Mus musculus; summary of the method: as §2
[33] = tested on: P388; assay: Number of mice with P-388 lymphocytic leukemia cured.( 0.062 mg/kg),ip; 0/7; format: functional, Mus musculus
[34] = In vitro growth inhibitory activity for effect on melting temperature of DNA was determined
Summary of the method: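 DNA thermal denaturation; ΔTm = Tm of DNA-drug complex minus Tm of DNA. Drug 1.4×10⁻⁴ M, DNA (P) 1.4×10⁻³ M in 0.01 M phosphate buffer pH 7.0 with 5×10⁻³ M EDTA and 5% dimethyl sulfoxide.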

[35] = tested on: P388; assay: Antitumor activity against P-388 lymphocytic leukemia in CDF1 hybrid male mice measured as median survival time (0.062 mg/kg),ip; format: functional, Mus musculus; summary of the method: as §2
[36] = tested on: P388; assay: Antitumor activity against P-388 lymphocytic leukemia in CDF1 hybrid male mice measured as percent increase in lifespan( 0.125 mg/kg),ip; format: functional; details: Mus musculus; summary of the method: as §2

Structure (SMILES): Cc1c2oc3c(C)c(OCC(O)CO)cc(C(=O)N[C@@H]4C(=O)N[C@H](C(C)C)C(=O)N5CCC[C@H]5C(=O)N(C)CC(=O)N(C)[C@@H](C(C)C)C(=O)O[C@@H]4C)c3nc-2c(C(=O)N[C@@H]2C(=O)N[C@H](C(C)C)C(=O)N3CCC[C@H]3C(=O)N(C)CC(=O)N(C)[C@@H](C(C)C)C(=O)O[C@@H]2C)c(N)c1=O (stereo partly specified)
- MED [1]: 0.125
- Cure [2]: 0
- ILS at 1.2 mg/kg [3]: 191%
- Cure [4]: 0
- MED [5]: 0.15
- Cure [6]: 1
- MST [7]: 16 days
- MTD [8]: 1.4
- ILS at 1.8 mg/kg [9]: 36%
- MST [10]: 15 days
- MST [11]: 20 days
- ILS [12]: 45%
- Cure [13]: 2
- IC50 [14]: 0.085 µg/mL (≈ 0.0632 µM)
- ILS [15]: 82%
- ILS [16]: 136%
- MST [17]: 32 days
- MTD [18]: 1.8
- Cure [19]: 0
- MST [20]: 25 days

Structure (SMILES): Cc1c2oc3c(C)ccc(C(=O)N[C@@H]4C(=O)N[C@H](C(C)C)C(=O)N5CCC[C@H]5C(=O)N(C)CC(=O)N(C)[C@@H](C(C)C)C(=O)O[C@@H]4C)c3nc-2c(C(=O)N[C@@H]2C(=O)N[C@H](C(C)C)C(=O)N3CCC[C@H]3C(=O)N(C)CC(=O)N(C)[C@@H](C(C)C)C(=O)O[C@@H]2C)c(N)c1=O [DACTINOMYCIN] (I: T[dV]P[Sar][NMeV] / II: T[dV]P[Sar][NMeV]; ester I:1-I:C, II:1-II:C; linker I:N-II:N via Actinocin(9to1))
- ILS [21]: 45%
- MED [1]: 0.05
- MST [22]: 9 days
- ILS at 0.031 mg/kg [23]: 18%
- selectivity ratio [24]: 3
- MED [5]: 0.0625
- MTD [8]: 0.15
- Cure [25]: 1
- Cure [26]: 0
- MST [27]: 13 days
- selectivity ratio [28]: 4
- ILS at 0.25 mg/kg [29]: 55%
- Cure [30]: 0
- MST [31]: 26 days
- MST [32]: 17 days
- Cure [33]: 0
- DNA melting temperature shift (ΔTm) [34]: 7.1 °C
- MST [35]: 16 days
- IC50 [14]: 0.06 µg/mL (≈ 0.0478 µM)
- ILS at 0.125 mg/kg [36]: 136%
- MTD [18]: 0.25
